# Screening data as filed in PubChem BioAssay.
# Shown are actives, neighbours in structure and some others; about 2.2% of the full set was active somewhere.
# DENV2 CPE rescue: inhibitors of DENV2 cytopathic effect. DENV2-infected cells, cytopathic effect rescue, plate reader. CPE inhibition, % at 9.99 µM. hit rate 1.7% among 350,000; in the data active = CPE inhibition above about 20%, passing the limit was not always enough; inconclusive = no clear call, values can overlap the other calls; tested in BHK-21 cells
# E-sel inducer: E-selectin induction on HUVECs | HUVEC E-selectin immunofluorescence imaging; normalized: neutral wells 0, TNF-alpha wells 100 | activation, % at 7.58 µM | hit rate 0.37% among 260,000;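 active = mean E-selectin-positive cell signal at least 10% of the positive control, reached in at least 60% of replicates, without over 20% cell loss; inconclusive = no rule given, readout overlaps actives, possibly toxicity-flagged; inactive = the rest, including those meeting only one limit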
# Target sequence (P16581 whole entry, looked up): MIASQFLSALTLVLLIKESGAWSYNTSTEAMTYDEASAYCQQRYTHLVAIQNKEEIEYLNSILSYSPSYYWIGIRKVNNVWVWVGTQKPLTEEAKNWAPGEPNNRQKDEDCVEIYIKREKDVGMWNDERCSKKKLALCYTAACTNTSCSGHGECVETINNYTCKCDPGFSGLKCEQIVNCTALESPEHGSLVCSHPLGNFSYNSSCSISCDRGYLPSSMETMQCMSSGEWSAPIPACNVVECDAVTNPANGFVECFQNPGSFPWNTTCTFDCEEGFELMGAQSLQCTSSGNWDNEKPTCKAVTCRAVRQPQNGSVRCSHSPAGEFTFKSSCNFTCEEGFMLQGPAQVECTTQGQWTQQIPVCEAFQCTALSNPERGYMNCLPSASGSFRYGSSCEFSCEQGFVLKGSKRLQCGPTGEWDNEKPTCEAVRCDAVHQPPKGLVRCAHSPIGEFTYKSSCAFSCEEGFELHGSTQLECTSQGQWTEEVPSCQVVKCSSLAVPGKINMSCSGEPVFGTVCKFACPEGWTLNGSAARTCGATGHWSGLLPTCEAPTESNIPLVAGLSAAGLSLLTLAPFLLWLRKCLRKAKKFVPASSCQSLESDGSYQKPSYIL
#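 System: HUVEC, human umbilical vein endothelial cells; quantity: 3,000 cells/well; buffer or medium: EGM-2 medium, gelatin-coated wells; dosing: single-point compound dose; detection: immunofluorescence imaging; evaluation: % PE-positive cells; benchmarks: TNF-alpha, DMSO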
# C2C12 statin: protects C2C12 myotubes from simvastatin toxicity; hit rate 0.78% among 330,000; rescue of ATP level, % at 7.49 µM; ATP luminescence, 48 h; scaled: DMSO 0, geranylgeraniol control 100;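 active = mean ATP rescue above about 67%, or every replicate alone reaching that limit, limit read from the data, passing the limit was not always enough; inconclusive = no clear call, values can overlap the other calls; inactive = mean under the limit and some replicate under it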;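 note: myotubes were challenged with 10 µM simvastatin during compound exposure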
# Numbers stand for hits; n = inactive; u = inconclusive; x = no result shown.
SMILES,DENV2 CPE rescue,E-sel inducer,C2C12 statin
C[C@H]1CN([C@@H](C)CO)S(=O)(=O)c2ccc(-c3ccncc3)cc2O[C@H]1CN(C)Cc1cccnc1,n,n,n
COc1ccc(CN(C)C[C@@H]2OCCCC[C@@H](C)Oc3ccc(N(C)C)cc3C(=O)N([C@H](C)CO)C[C@H]2C)cc1,n,n,n
CCC(=O)N1CCN(c2ccc(NC(=O)COc3cccc(C)c3C)cc2)CC1,n,n,n
Clc1cccc(C2=NOC(c3nnc(-c4ccccc4)o3)C2)c1 (centres undefined),34.6,n,n
C[C@H]1CN([C@@H](C)CO)C(=O)c2cc(-c3cccnc3)cnc2O[C@@H]1CN(C)C(=O)C1CCC1,n,n,n
C[C@H](CO)N1C[C@H](C)[C@@H](CN(C)Cc2ccc(-c3ccccc3)cc2)Oc2ccc(NC(=O)Cn3cnnn3)cc2CC1=O,n,n,89.0
CC=Cc1ccc2n(c1=O)C[C@@H]1[C@@H](CO)[C@H](C(=O)NCC)N(Cc3ccccc3Cl)[C@H]21 (mixture of isomers),x,n,n
CCNC(=O)C[C@H]1CC[C@@H]2[C@H](COc3ccc(NC(=O)Nc4ccccc4Cl)cc3C(=O)N2C)O1,n,n,n
CC(=O)N(C)C[C@@H]1Oc2ncc(-c3cccc(F)c3)cc2C(=O)N([C@H](C)CO)C[C@H]1C,u,n,n
C[C@@H]1CN([C@H](C)CO)C(=O)c2cc(NC(=O)CCN3CCOCC3)ccc2O[C@H]1CN(C)C(=O)Nc1ccc(C(F)(F)F)cc1,n,u,n
CCN(CC(=O)Nc1ccc(NC(C)=O)cc1)C(=O)Cc1c(Cl)cccc1Cl,55,n,n
CO[C@H]1CN(C)C(=O)c2cc(NS(=O)(=O)CC(F)(F)F)ccc2OC[C@H](C)NC[C@H]1C,n,n,n
CN1c2ccc(-c3ccc(C#N)cc3)cc2[C@@H]2[C@@H](CCN2C(=O)Nc2ccccc2F)[C@@H]1CO,42,n,n
O=C(NC1CC1)C1CCN(C2CCN(Cc3ccccc3C(F)(F)F)CC2)CC1,n,x,83
CCN(C[C@@H]1N[C@@H](CO)[C@@H]1c1ccc(-c2ccc(F)cc2)cc1)C(=O)COC,n,n,n
C[C@H]1CN([C@@H](C)CO)C(=O)c2cc(NC(=O)C3CC3)ccc2O[C@H]1CN(C)C,n,n,n
CS(=O)(=O)Nc1ccccc1C(=O)Nc1ccccc1C(=O)N1CCCC1,n,x,n
COCC(=O)Nc1ccc2c(c1)OC[C@@H](C)N(C(=O)C1CCCC1)C[C@H](C)[C@H](OC)CN(C)C2=O,x,n,n
CCCNC(=O)N(C)C[C@H]1Oc2cc(C3=CCCC3)ccc2S(=O)(=O)N([C@H](C)CO)C[C@H]1C,29.7,n,n
CS(=O)(=O)Nc1ccc(C(=O)Nc2ccccc2C(=O)N2CCCC2)cc1,x,x,90.1
COc1cccc(N2CC(C(=O)Nc3nnc(SCCC4OCCO4)s3)CC2=O)c1 (centres undefined),93.0,n,n
CN1CCN(S(=O)(=O)c2ccc3ccccc3c2)CC1,n,n,n
C[C@@H]1CN([C@@H](C)CO)C(=O)c2cc(NC(=O)c3ccncc3)ccc2O[C@H]1CN(C)C(=O)NC1CCCCC1,35,x,n
COC(=O)C[C@@H]1CC[C@@H]2[C@H](COc3ccc(NC(=O)Nc4cc(C)cc(C)c4)cc3C(=O)N2C)O1,n,n,n
CN(C)CCCNC(=O)C[C@H]1CC[C@@H]2[C@@H](COc3ccc(NC(=O)c4cccc(F)c4)cc3C(=O)N2C)O1,42,n,n
SMILES,DENV2 CPE rescue,E-sel inducer,C2C12 statin
O=C(c1cncc(Br)c1)N1CCN(S(=O)(=O)c2ccccc2C(F)(F)F)CC1,n,32.6,n
O=C(C1CCOCC1)N1[C@@H](CO)[C@@H](c2ccccc2)C12CN(Cc1cccnc1)C2,n,n,x
C[C@@H](O)C#Cc1ccc([C@@H]2[C@H]3CN(C(=O)c4ccc(F)cc4)CCCCN3[C@H]2CO)cc1,n,n,x
CN1CCN(c2nc3c(c(=O)n(C)c(=O)n3C)n2Cc2cccc3ccccc23)CC1,x,x,116
COc1ccc2c3c([nH]c2c1)[C@H](CO)N(C(=O)c1ccccc1)CC31CCN(C(=O)Nc2cccc(F)c2)CC1,n,n,x
COc1ccc(S(=O)(=O)NN(C)C(=O)c2nn(-c3ccccc3)ccc2=O)cc1,n,27,n
Cc1noc(C)c1NC(=O)N(C)C[C@@H]1Oc2ccc(NC(=O)NC3CCCCC3)cc2C(=O)N([C@H](C)CO)C[C@H]1C,n,n,n
COc1ccc(S(=O)(=O)Nc2ccc3c(c2)C(=O)N([C@H](C)CO)C[C@H](C)[C@H](CN(C)S(=O)(=O)c2cn(C)cn2)OCCCC[C@H](C)O3)cc1,n,n,x
C[C@@H]1CN([C@H](C)CO)C(=O)c2cc(C#Cc3ccccc3)cnc2O[C@@H]1CN(C)S(=O)(=O)c1ccccc1F,u,n,n
CCOC(=O)CNC=C(C(=O)OCC)C(=O)OCC,x,x,n
CC(OC(=O)c1ccccc1NS(=O)(=O)c1cccc(N)c1)C(=O)N(C)Cc1ccccc1 (centres undefined),n,x,86.1
COC(=O)N1C(=O)[C@@](c2ccc(OC)cc2)(C(C)C)N1C(=O)OC,x,x,n
COc1ccc(CN(C)C[C@@H]2OCCCC[C@@H](C)Oc3ccc(NS(=O)(=O)c4cn(C)cn4)cc3C(=O)N([C@H](C)CO)C[C@@H]2C)cc1,61,n,x
COC(=O)c1ccc(CSc2nnc(Nc3ccc(C)cc3)s2)o1,x,x,95
Cc1ccc(S(=O)(=O)Nc2ccc3c(c2)C(=O)N([C@H](C)CO)C[C@H](C)[C@H](CN(C)Cc2ccc(C(F)(F)F)cc2)OCCCC[C@H](C)O3)cc1,n,x,x
C[C@H](CO)N1C[C@H](C)[C@H](CN(C)CC2CCCCC2)Oc2c(NC(=O)Nc3ccc4c(c3)OCO4)cccc2C1=O,n,n,n
Cn1c(=O)c2c(nc(N3CCCCCC3)n2Cc2cccc3ccccc23)n(C)c1=O,x,n,n
CC(=O)N(C)C[C@H]1Oc2cc(C3=CCCCC3)ccc2S(=O)(=O)N([C@@H](C)CO)C[C@@H]1C,x,n,n
CCCC(=O)Nc1ccc2c(c1)C(=O)N(C)C[C@H](OC)[C@@H](C)CN(Cc1ccccn1)[C@H](C)CO2,n,n,n
CCCC(=O)N1CCC2(CC1)CN(C(=O)CC1CC1)[C@H](CO)c1c2c2ccc(OC)cc2n1C,n,n,x
COc1ccccc1C#Cc1ccc2c(c1)[C@@H]1[C@@H](CCN1C(=O)c1ccccc1)[C@@H](CO)N2,n,n,n
O=C(C[C@H]1CC[C@@H]2[C@H](COC[C@@H](O)CN2Cc2cc(F)ccc2F)O1)NCc1ccccc1,n,n,n
C[C@@H]1CN([C@@H](C)CO)C(=O)Cc2cc(NC(=O)CCCCCC(=O)Nc3ccccc3N)ccc2O[C@H]1CN(C)CC1CC1,21,n,x
N#C[C@@H]1[C@H](c2ccccc2/C=C/c2ccccc2)[C@H](CO)N1S(=O)(=O)c1ccc(F)cc1,n,n,x
CCN(CC(=O)Nc1ccc(NC(C)=O)cc1)C(=O)Cc1ccccc1F,n,x,n
SMILES,DENV2 CPE rescue,E-sel inducer,C2C12 statin
COc1ccccc1C=NNC(=O)c1ccccc1OCCOc1ccccc1,75,n,n
Cc1ccc(NC(=O)COC(=O)c2nn(-c3ccc(Cl)cc3)cc2O)cc1,n,n,n
CCOC(=O)N1CCN(C(=O)CSCC(=O)Nc2nc(-c3ccc4c(c3)OCO4)cs2)CC1,x,x,122
C[C@@H]1CN([C@@H](C)CO)C(=O)Cc2cc(NS(=O)(=O)c3ccc(F)cc3)ccc2O[C@@H]1CN(C)Cc1ccc(C(F)(F)F)cc1,n,n,n
CCOC(=O)c1cnc2ccc(OCC)cc2c1N1CCN(c2ccccc2)CC1,x,x,80.7
CC(=O)NCc1ccc(C(=O)CCl)cc1,n,n,n
CCOc1ccccc1N(CC(=O)NCCSc1ccccn1)S(=O)(=O)c1ccccc1,n,n,n
O=C(C[C@H]1C[C@H]2c3cc(NS(=O)(=O)c4ccc(F)cc4)ccc3O[C@H]2[C@@H](CO)O1)NCCc1ccccc1,59,n,n
COc1cccc(S(=O)(=O)Nc2ccc3c(c2)C(=O)N(C)C[C@H](OC)[C@H](C)CN(C(=O)Cc2cccnc2)[C@H](C)CO3)c1,n,n,n
